Here are results for five compounds from ChEMBL document CHEMBL1121813, “Dihydrochalcone sweeteners. A study of the atypical temporal phenomena” (1981).

Type in all cases: functional
Assay [1] is filed under the species Homo sapiens. The assay is described as follows: Number of taste judgments per compound.
For assay [2], the species on record is Homo sapiens. The assay is described as follows: Experimentally determined perceived intensity of compound at a concentration of 2400 ppm (mean value). The procedure, abridged: (§1)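 Trained human sensory panel of judges tasted aqueous solutions of the compound. Samples had to be ≥95 weight % pure (HPLC, proton titration, Karl Fischer), non-mutagenic in five Salmonella typhimurium strains with and without microsomal activation, and non-toxic in a single-oral-dose mouse test. Perceived intensity (Ip) was read from time–intensity curves at 4- or 6-s intervals and averaged. Outliers at the 95% level were rejected by t-value. Values reported as mean (2Sm).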

Assay [3] is filed under the species Homo sapiens. Put plainly: Percentage of judgments reporting an aftertaste at a concentration of 2400 ppm and character thereof. The procedure, abridged:
(§2)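 Trained judges tasted aqueous solutions of the compounds, which had to be ≥95 weight percent pure and to have passed mutagenicity and single oral dose toxicity screening. The value is the percentage of panel judgments reporting an aftertaste. Where given, its character is recorded as sweet, bitter or bitter-sweet.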

The species entered for assay [4] is Homo sapiens. The assay is described as follows: Experimentally determined perceived intensity of compound at a concentration of 248 ppm (mean value). A digest of the protocol:
as §1

Assay [5] is filed under the species Homo sapiens. The assay is described as follows: Salty character at a concentration of 248 ppm (mean value).
For assay [6], the species on record is Homo sapiens. Put plainly: Sweet character at a concentration of 248 ppm (mean value).
Assay [7] is filed under the species Homo sapiens. Put plainly: Intensity calculated on a molar basis relative to a 0.25 M sucrose solution at a concentration of 248 ppm (mean value). The procedure, abridged:
(§3)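 Trained human judges tasted aqueous solutions of the test compound; compounds were first required to be ≥95 weight percent pure and free of mutagenicity (five Salmonella typhimurium strains, ± microsomal activation) and of single oral dose mouse toxicity. Molar intensity I_m = perceived intensity × (0.25 M sucrose / compound molar concentration). The mean is reported with 2S_m limits; outliers were rejected at 95% confidence by t-value.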

Assay [8] is filed under the species Homo sapiens. Put plainly: Sour character at a concentration of 248 ppm (mean value).
The species named for assay [9] is Homo sapiens. The assay is described as follows: Intensity calculated on a weight basis relative to an 85500 ppm sucrose solution at a concentration of 248 ppm (mean value). A digest of the protocol:
(§4)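 Trained human panel tasted aqueous solutions of purity-checked (≥95 weight percent) compounds cleared for mutagenicity and mouse oral toxicity. Weight-basis intensity I_w = perceived intensity × (85500 ppm sucrose / compound concentration in ppm). The mean is reported with 2S_m limits; data deviating excessively at 95% confidence were rejected by the t-value method.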

Assay [10] is filed under the species Homo sapiens. The assay is described as follows: Percentage of judgments reporting an aftertaste at a concentration of 248 ppm and character thereof. The procedure, abridged:
as §2

The species named for assay [11] is Homo sapiens. The assay is described as follows: Sweet / Bitter character at a concentration of 248 ppm (mean value); 8/92.
Assay [12] is filed under the species Homo sapiens. Put plainly: Bitter character at a concentration of 248 ppm (mean value). The procedure, abridged:
(§5)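 Trained human panel tasted aqueous solutions. Each judge reported whether there was an aftertaste and its character (sweet, bitter or bitter-sweet). The value is the percentage of judgments reporting a bitter aftertaste.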

The species entered for assay [13] is Homo sapiens. Put plainly: Other taste character at a concentration of 248 ppm (mean value). A digest of the protocol:
(§6)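 Trained human sensory panel (Swartz method) tasted dilute aqueous solutions of the compounds, which had to be ≥95 weight percent pure and free of mutagenicity and toxicity. Taste character is reported as the mean value with 2S_m limits. Data deviating excessively at the 95% confidence level were rejected by the t-value method.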

The species named for assay [14] is Homo sapiens. Put plainly: Bitter character at a concentration of 1013 ppm (mean value). A digest of the protocol: as §5
For assay [15], the species on record is Homo sapiens. The assay is described as follows: Intensity calculated on a weight basis relative to an 85500 ppm sucrose solution at a concentration of 1013 ppm (mean value). The procedure, abridged: as §4
The species named for assay [16] is Homo sapiens. Put plainly: Sweet / Bitter character at a concentration of 1013 ppm (mean value); 28/72.
The species named for assay [17] is Homo sapiens. Put plainly: Sour character at a concentration of 1013 ppm (mean value).
For assay [18], the species on record is Homo sapiens. Put plainly: Salty character at a concentration of 1013 ppm (mean value).
Assay [19] is filed under the species Homo sapiens. Put plainly: Experimentally determined perceived intensity of compound at a concentration of 1013 ppm (mean value). A digest of the protocol:
as §1

Assay [20] is filed under the species Homo sapiens. Put plainly: Other taste character at a concentration of 1013 ppm (mean value). The procedure, abridged: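 Trained human panel tasted aqueous solutions of each compound. Aftertaste is scored as the percentage of judgments reporting one, with its character coded sweet (s), bitter (b) or bitter-sweet (bs).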
The species named for assay [21] is Homo sapiens. The assay is described as follows: Sweet character at a concentration of 1013 ppm (mean value).
Assay [22] is filed under the species Homo sapiens. The assay is described as follows: Percentage of judgments reporting an aftertaste at a concentration of 1013 ppm and character thereof. The procedure, abridged:
as §2

The species named for assay [23] is Homo sapiens. Put plainly: Intensity calculated on a molar basis relative to a 0.25 M sucrose solution at a concentration of 1013 ppm (mean value). A digest of the protocol: as §3
The species entered for assay [24] is Homo sapiens. Put plainly: Intensity calculated on a weight basis relative to an 85500 ppm sucrose solution at a concentration of 250 ppm (mean value). The procedure, abridged:
as §4

Assay [25] is filed under the species Homo sapiens. Put plainly: Sweet character at a concentration of 250 ppm (mean value). The procedure, abridged:
as §6

The species entered for assay [26] is Homo sapiens. Put plainly: Sweet / Bitter character at a concentration of 250 ppm (mean value); 0/100.
For assay [27], the species on record is Homo sapiens. Put plainly: Salty character at a concentration of 250 ppm (mean value). The procedure, abridged:
as §6

Assay [28] is filed under the species Homo sapiens. Put plainly: Intensity calculated on a molar basis relative to a 0.25 M sucrose solution at a concentration of 250 ppm (mean value). The procedure, abridged:
as §3

For assay [29], the species on record is Homo sapiens. Put plainly: Other taste character at a concentration of 250 ppm (mean value). A digest of the protocol:
as §6

The species named for assay [30] is Homo sapiens. The assay is described as follows: Sour character at a concentration of 250 ppm (mean value). A digest of the protocol: as §6
Assay [31] is filed under the species Homo sapiens. The assay is described as follows: Bitter character at a concentration of 250 ppm (mean value). A digest of the protocol: as §5
For assay [32], the species on record is Homo sapiens. The assay is described as follows: Percentage of judgments reporting an aftertaste at a concentration of 250 ppm and character thereof. The procedure, abridged: as §2
The species named for assay [33] is Homo sapiens. The assay is described as follows: Experimentally determined perceived intensity of compound at a concentration of 250 ppm (mean value). A digest of the protocol:
as §1

The species named for assay [34] is Homo sapiens. The assay is described as follows: Intensity calculated on a molar basis relative to a 0.25 M sucrose solution at a concentration of 54 ppm (mean value). A digest of the protocol:
as §3

The species entered for assay [35] is Homo sapiens. Put plainly: Bitter character at a concentration of 54 ppm (mean value). A digest of the protocol:
as §5

The species named for assay [36] is Homo sapiens. Put plainly: Other taste character at a concentration of 54 ppm (mean value). The procedure, abridged:
as §6

For assay [37], the species on record is Homo sapiens. The assay is described as follows: Experimentally determined perceived intensity of compound at a concentration of 54 ppm (mean value). The procedure, abridged:
as §1

The species entered for assay [38] is Homo sapiens. The assay is described as follows: Sweet character at a concentration of 54 ppm (mean value).
The species named for assay [39] is Homo sapiens. The assay is described as follows: Salty character at a concentration of 54 ppm (mean value).
Assay [40] is filed under the species Homo sapiens. The assay is described as follows: Percentage of judgments reporting an aftertaste at a concentration of 54 ppm and character thereof.
The species entered for assay [41] is Homo sapiens. The assay is described as follows: Intensity calculated on a weight basis relative to an 85500 ppm sucrose solution at a concentration of 54 ppm (mean value). A digest of the protocol:
as §4

Assay [42] is filed under the species Homo sapiens. The assay is described as follows: Sweet / Bitter character at a concentration of 54 ppm (mean value); 14/86.
The species entered for assay [43] is Homo sapiens. Put plainly: Sour character at a concentration of 54 ppm (mean value).

Molecules are shown by their SMILES.

Consider `COc1ccc(CCC(=O)c2c(O)cc(OC(CCC(=O)[O-])C(=O)[O-])cc2O)cc1O.[Na+].[Na+]` (configuration not stated), for which the values for the Judgments in the assay filed under Homo sapiens [1] and in the assay filed under Homo sapiens [3] were 1 and 0, respectively. Besides, the IP in the assay listed under Homo sapiens [2] stood at 0.
With `O=C([O-])COc1cc(O)c(C(=O)CCc2ccc(O)c(O)c2)c(O)c1.[Na+]`, the Judgments came out at 12 in the assay filed under Homo sapiens [1] and 38 in the assay filed under Homo sapiens [10]. Moreover, in the assay filed under Homo sapiens [4], the IP turned out to be 0.15. Also, the Taste character is 0 in the assay filed under Homo sapiens [5]; 3 in the assay listed under Homo sapiens [6]; 0 in the assay listed under Homo sapiens [8]; 8 in the assay filed under Homo sapiens [11]; 33 in the assay listed under Homo sapiens [12]; 64 in the assay listed under Homo sapiens [13]. Moreover, the IM in the assay listed under Homo sapiens [7] is given as 56. In the assay listed under Homo sapiens [9], the IW is recorded as 52.
Turning to `COc1ccc(/C=C/C(=O)c2ccc(OCCCS(=O)(=O)[O-])cc2O)cc1O.[K+]`, the values for the Judgments in the assay listed under Homo sapiens [1] and in the assay listed under Homo sapiens [22] were 12 and 100, respectively. Further, the Taste character stood at 59 in the assay filed under Homo sapiens [14]; 28 in the assay listed under Homo sapiens [16]; 0 in the assay listed under Homo sapiens [17]; 0 in the assay filed under Homo sapiens [18]; 18 in the assay listed under Homo sapiens [20]; 23 in the assay filed under Homo sapiens [21]. For the same compound, in the assay listed under Homo sapiens [15], the IW was 38. In the assay filed under Homo sapiens [19], this compound gave an IP of 0.45. For the same compound, the IM in the assay filed under Homo sapiens [23] was 50.
For the compound `O=C(O)CCc1ccc(O)c(O)c1` [DIHYDROCAFFEIC ACID], the Judgments in the assay listed under Homo sapiens [1] is recorded as 8; in the assay listed under Homo sapiens [32], 50. Besides, the IW in the assay filed under Homo sapiens [24] is given as 250. Also, the Taste character is 0 in the assay listed under Homo sapiens [25]; 0 in the assay listed under Homo sapiens [26]; 0 in the assay listed under Homo sapiens [27]; 9 in the assay filed under Homo sapiens [29]; 76 in the assay listed under Homo sapiens [30]; 15 in the assay listed under Homo sapiens [31]. The IM in the assay filed under Homo sapiens [28] was 130. The same compound registered an IP in the assay listed under Homo sapiens [33] of 0.73.
Regarding `COc1ccc(CC(=O)c2c(O)cc(O)cc2O)cc1O`, the values for the Judgments in the assay filed under Homo sapiens [1] and in the assay filed under Homo sapiens [40] were 12 and 0, respectively. For the same compound, the IM in the assay filed under Homo sapiens [34] is on record as 150. In addition, the Taste character in the assay filed under Homo sapiens [35] came out at 70; in the assay filed under Homo sapiens [36], 19; in the assay filed under Homo sapiens [38], 11; in the assay listed under Homo sapiens [39] it was 0; in the assay listed under Homo sapiens [42], 14; in the assay filed under Homo sapiens [43], 0. Further, the IP in the assay listed under Homo sapiens [37] is given as 0.11. Further, in the assay listed under Homo sapiens [41], the IW is listed as 170.
